We go through 19 molecules from ChEMBL document CHEMBL4814004, “Design and synthesis of quinoline-pyrimidine inspired hybrids as potential plasmodial inhibitors” (Eur J Med Chem, 2021).

One data set deals with Plasmodium falciparum. Nature of the data set: Antiplasmodial activity against chloroquine-sensitive Plasmodium falciparum NF54 infected in erythrocytes assessed as reduction in parasite growth incubated for 48 hrs by lactate dehydrogenase assay. The settings on record: NF54, Erythrocyte. It counts as functional, organism-based. Put shortly:
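P. falciparum NF54 cultured in supplemented RPMI-1640 at 37 °C under 5% CO₂/3% O₂/92% N₂. Rings synchronised with 5% D-sorbitol and set to 2% parasitaemia, 2% haematocrit. Serial dilutions added after a 24 h incubation, then a further 48 h incubation. Quinine as positive control. pLDH read-out with tetrazolium-phenazine ethosulphate, 40 min at 37 °C, A620. IC50 from log sigmoid dose-response curves, triplicate.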

The next data set concerns HEK293. The data set is described as follows: Cytotoxicity against human HEK293 cells incubated for 48 hrs by MTT assay. Format: cell-based. The note with it: HEK293, 48 h. Put shortly: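 HEK-293 monolayers grown in DMEM with 10% FBS and penicillin/streptomycin at 37 °C, 5% CO₂. Cells at 10 000/well exposed 48 h to serial dilutions with final DMSO under 1%. Camptothecin as positive control. MTT (5 mg/ml in PBS pH 7.3) added for 2 h, formazan dissolved in DMSO, read at A540 with 690 nm reference. IC50 from % viability, triplicate.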

The nature of data set [1]: Binding affinity to recombinant Plasmodium falciparum HSP70-z expressed in Escherichia coli assessed as steady state affinity by SPR analysis. Put shortly:
(§1)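 MP-SPR at 25 °C in PBS-Tween 20 with 20 mM EDTA, pH 7.4. Analyte at 0, 1.25, 2.5, 5 and 10 nM, injected three times. Association 3 min, dissociation 10 min. Double-referenced, global 1:1 Langmuir fit.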

Data set [2] is described as follows: Binding affinity to recombinant Plasmodium falciparum HSP70-1 expressed in Escherichia coli assessed as steady state affinity by SPR analysis. Put shortly: as §1
The nature of data set [3]: Binding affinity to recombinant Plasmodium falciparum HSP70-z expressed in Escherichia coli assessed as dissociation rate constant by SPR analysis. Put shortly: as §1
Data set [4] can be described thus: Binding affinity to recombinant Plasmodium falciparum HSP70-1 expressed in Escherichia coli assessed as dissociation rate constant by SPR analysis. Put shortly:
as §1

The nature of data set [5]: Selectivity index, ratio of IC50 for human HEK293 cells to IC50 for Plasmodium falciparum NF54. Format: toxicity. The note with it: read-out: Ratio IC50.

Structures are written as SMILES.

Take `COc1ccc(-c2cc(-c3ccc(OC)c(OC)c3)nc(N3CCN(c4ccnc5cc(Cl)ccc45)CC3)n2)cc1`: in the data set with Plasmodium falciparum, the IC50 came to 17.8 µM.
In turn, `CCN(CC)CCCC(C)Nc1ccnc2cc(Cl)ccc12` (centres undefined) [CHLOROQUINE] displayed a half-maximal inhibitory concentration (IC50) with HEK293 of 101 µM.
For the molecule `Oc1ccc(-c2cc(-c3ccc(O)c(O)c3)nc(NCCCCNc3ccnc4cc(Cl)ccc34)n2)cc1`, the results for the equilibrium dissociation constant (Kd) in data set [1] and in data set [2] were 4.75 µM and 0.281 µM, respectively. Moreover, in the data set on Plasmodium falciparum, the IC50 stood at 1.62 µM. Further, the “Dissociation rate constant (koff)” value in data set [3] is 9.06 10^-2/s; in data set [4] it was 7.84 10^-2/s.
As for `COc1ccc(-c2cc(-c3ccc(OC)c(OC)c3)nc(NCCCCNc3ccnc4cc(Cl)ccc34)n2)cc1`, the IC50 with Plasmodium falciparum is 2.61 µM.
On the same count and under the same terms, under `COc1ccc(-c2cc(-c3ccc(OC)cc3)nc(NCCCCNc3ccnc4cc(Cl)ccc34)n2)cc1` stands 83 µM.
Regarding `C=C[C@H]1CN2CC[C@H]1C[C@H]2[C@H](O)c1ccnc2ccc(OC)cc12` [QUININE], the selectivity ratio in data set [5] amounted to 1240. Further, the IC50 came out at 134 µM in the data set with HEK293 and 0.108 µM with Plasmodium falciparum.
On to `Oc1ccc(-c2cc(-c3ccc(O)c(O)c3)nc(N3CCN(c4ccnc5cc(Cl)ccc45)CC3)n2)cc1`, for which the IC50 in the data set on Plasmodium falciparum came out at 2.66 µM.
Still for that read-out and setting: with `COc1ccc(C(=O)/C=C/c2ccc(OC)c(OC)c2)c(O)c1` the figure was 3.18 µM.
In the case of `CC[C@@]1(O)C(=O)OCc2c1cc1n(c2=O)Cc2cc3ccccc3nc2-1` [CAMPTOTHECIN], the selectivity ratio in data set [5] came to 0.01.
As for `COc1ccc(-c2cc(-c3ccc(OC)cc3)nc(N3CCN(c4ccnc5cc(Cl)ccc45)CC3)n2)cc1`, the Kd came to 13.7 µM in data set [1] and 0.00219 µM in data set [2]. Also, the IC50 in the data set with Plasmodium falciparum amounted to 7.69 µM. Besides, the “Dissociation rate constant (koff)” value in data set [3] is given as 8.24 10^-2/s; in data set [4], 1.32 10^-2/s.
As to `COc1ccc(-c2cc(-c3ccc(C)cc3)nc(N3CCN(c4ccnc5cc(Cl)ccc45)CC3)n2)cc1`, in the data set on Plasmodium falciparum, the IC50 turned out to be 2.63 µM.
Same read-out and setting: with `COc1ccc(-c2cc(-c3ccc(C)cc3)nc(NCCCNc3ccnc4cc(Cl)ccc34)n2)cc1` the figure was 2.71 µM.
Still for that read-out and setting: with `Clc1ccc2c(N3CCN(c4nc(-c5ccccc5)cc(-c5ccccc5)n4)CC3)ccnc2c1` the figure was 7.5 µM.
For `COc1ccc(-c2cc(-c3ccc(OC)c(OC)c3)nc(N3CCN(c4ccnc5cc(Cl)ccc45)CC3)n2)cc1OC`, the values for the dissociation constant Kd in data set [1] and in data set [2] were 2.05 µM and 0.0261 µM, respectively. Besides, the IC50 with Plasmodium falciparum worked out at 6.17 µM. For the same molecule, the figures for the “Dissociation rate constant (koff)” value in data set [3] and in data set [4] were 7.48 10^-2/s and 7 10^-2/s, respectively.
Turning to `Cc1ccc(-c2cc(-c3ccc(Cl)cc3)nc(N3CCN(c4ccnc5cc(Cl)ccc45)CC3)n2)cc1`, the IC50 in the data set on Plasmodium falciparum was 13.1 µM.
Turning to `COc1ccc(/C=C/C(=O)c2ccc(O)cc2)c(O)c1`, the IC50 in the data set on Plasmodium falciparum came to 0.59 µM.
For the molecule `Oc1ccc(-c2cc(-c3ccc(O)cc3)nc(NCCCCNc3ccnc4cc(Cl)ccc34)n2)cc1`, the results for the Kd in data set [1] and in data set [2] were 0.00443 µM and 0.0114 µM, respectively. For the same molecule, in data set [5], the selectivity ratio was found to be 9.79. Besides, the results for the IC50 in the data set with HEK293 and in the data set with Plasmodium falciparum were 3.16 µM and 0.32 µM, respectively. Moreover, the “Dissociation rate constant (koff)” value in data set [3] is 1.2 10^-1/s; in data set [4], 8.81 10^-2/s.
As for `COc1ccc(-c2cc(-c3ccc(C)cc3)nc(NCCNc3ccnc4cc(Cl)ccc34)n2)cc1`, the IC50 with Plasmodium falciparum was found to be 4.3 µM.
Same read-out and setting: under `Cc1ccc(-c2cc(-c3ccc(Cl)cc3)nc(NCCCCNc3ccnc4cc(Cl)ccc34)n2)cc1` stands 9.49 µM.
